Results taken from PMC8756568 (ACS Omega, 2021).

Tests used:
B16F10 cells = test: cellular internalization in B16F10 cells; assay type: cell-based, mouse; settings: n = 3
Huh-7 cells = test: cellular uptake in Huh-7 cells; assay type: cell-based, human; settings: n = 3
Outline: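 Huh-7 cells were seeded at 1×10^5 per well in DMEM/10% FBS. Radiolabeled tracer (740 KBq/1 mL medium) was added, with incubation at 37 or 4 °C for 5, 10, 20, 40, 60 and 80 min. Cells were washed three times with cold PBS and lysed in 0.5 M NaOH. Lysate radioactivity was gamma-counted.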

## NODAGA-Ahx-CWRLRWHSPLKGM-OH [[^64Cu]CM-3]
B16F10 cells
  in vitro cellular internalization: weaker binding
Huh-7 cells
  in vitro cellular internalization: weaker binding
